Paper PMC9279720 (Acta Pharmaceutica Sinica. B, 2021)

Tests used:
pUL89-C = biological target: T1, pUL89-C (Human cytomegalovirus, UniProt P16732); test: In vitro pUL89-C endonuclease assay; format: biochemical, HCMV; details: read-out: Endonuclease inhibition (%) at 20 μmol/L
T1 sequence (P16732 418-674 limits assumed): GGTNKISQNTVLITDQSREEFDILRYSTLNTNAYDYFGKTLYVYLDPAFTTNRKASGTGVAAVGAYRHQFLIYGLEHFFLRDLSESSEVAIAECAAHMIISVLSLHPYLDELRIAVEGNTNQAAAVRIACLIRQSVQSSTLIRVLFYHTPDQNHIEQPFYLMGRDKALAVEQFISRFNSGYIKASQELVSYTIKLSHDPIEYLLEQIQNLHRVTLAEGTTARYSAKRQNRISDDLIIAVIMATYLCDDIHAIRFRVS

HCMV ADCREGFP [1] = test: HCMV replication assay; format: cell-based, Human cytomegalovirus (HCMV); details: for SI (selectivity index, CC50/EC50): CC50 (HFF) / EC50 (HCMV); for Antiviral activity/potency in words: concentrations up to 50 μmol/L
Cell viability assay = format: cell-based; details: human, HFF cells (no virus)
HCMV ADCREGFP [2] = test: Time of addition assay; format: cell-based, Human cytomegalovirus (HCMV); details: 5 × EC50, added at indicated times post infection
Method in brief: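 HFFs seeded at 1.75 × 10^4 cells/well, grown 24 h in DMEM/10% FBS/1% P/S, then inoculated at MOI 0.01. Cells were held in DMEM with 5% FBS, 1% P/S and 0.5% DMSO until compound was added. GFP intensity was read after lysis; triplicate-well means were normalized to DMSO.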

HCMV ADCREGFP [3] = test: Compound withdrawal assay; format: cell-based, Human cytomegalovirus (HCMV); details: 5 × EC50, removed at indicated times, read at 168 h
Method in brief: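 HFFs in DMEM/5% FBS, inoculated with the virus at MOI 0.01 for 2 h before compound or 0.5% DMSO was added. At each withdrawal time, wells were washed twice in PBS and refed with 0.5% DMSO medium. Cells were lysed in Tris/DTT/Triton buffer and GFP read at ex/em 495/515 nm. Triplicate-well means.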

[4] = Plasma stability assay, human plasma; format: in vitro ADME; details: for half-life at 1 μmol/L: human, plasma, pH 7.4; for Plasma stability in words: species not told apart in the sentence (human and mouse in Table 3)
Method in brief: (§1)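 Test compound (1 μmol/L final) incubated at 37 °C in human or CD-1 mouse plasma diluted to 80% with 0.1 mol/L potassium phosphate, pH 7.4. Aliquots taken at time points up to […], quenched with acetonitrile/0.1% formic acid and centrifuged at 4 °C. Percent remaining and half-life determined by LC/MS/MS.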

[5] = Plasma stability assay, mouse plasma; format: in vitro ADME, mouse (CD-1); details: CD-1, mouse, pH 7.4
Method in brief: as §1

[6] = Microsomal stability assay, human liver microsomes; format: in vitro ADME; details: for half-life at 1 μmol/L: human, liver microsomes, pH 7.4; for Microsomal stability in words: species not told apart in the sentence (human and mouse in Table 3)
Method in brief: (§2)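 Test compound (1 μmol/L final) incubated at 37 °C with liver microsomes (human or CD-1 mouse; 0.5 mg/mL protein) and 1 mmol/L MgCl2 in 0.1 mol/L potassium phosphate, pH 7.4. Reaction started with NADPH (1 mmol/L final); a no-NADPH control and a verapamil positive control were run alongside. Samples taken up to 60 min and quenched in acetonitrile/0.1% formic acid. Half-life determined by LC/MS/MS.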

[7] = Microsomal stability assay, mouse liver microsomes; format: in vitro ADME; details: CD-1, mouse, pH 7.4
Method in brief: as §2

[8] = Parallel artificial membrane permeability assay; format: in vitro ADME; details: for Papp at 5 h, 2 μmol/L: PAMPA
Method in brief: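 Pre-coated lipid PAMPA plate system. Donor wells held test compound at 2 μmol/L in DPBS; acceptor wells held blank DPBS. Incubated 5 h at 25 °C without agitation. Donor and acceptor concentrations measured by LC/MS/MS. Pe calculated from an equilibrium-concentration equation (filter area 0.3 cm2). Compounds classed as high or low permeability at a cutoff of 1.5 × 10−6 cm/s.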

HFF cells = test: Cell viability assay; format: cell-based; details: for Cytotoxicity in words: HFFs

| SMILES | inhibition at 20 µM (pUL89-C) | SI (selectivity index, CC50/EC50) (HCMV ADCREGFP [1]) | CC50 at 168 h (Cell viability assay) | further results |
| --- | --- | --- | --- | --- |
| O=C(NCc1cc(F)c(F)cc1F)c1cn(Cc2ccc(F)cc2)cc(O)c1=O [Compound 8v] | 5% | 8.1 | 5.7 ± 2 µM | – |
| N#Cc1ccc(CNC(=O)c2cn(Cc3ccc(F)cc3)cc(O)c2=O)c(F)c1 [Compound 8r] | 5% | >42 | > 50 µM | – |
| O=C(NCc1ccccc1)c1cn(Cc2ccc(F)cc2)cc(O)c1=O [Compound 8d] | 9% | 4.7 | 7.1 ± 6.4 µM | – |
| O=C(Nc1ccc(F)cc1)c1cn(Cc2ccc(F)cc2)cc(O)c1=O [Compound 9b] | 9% | 6.4 | 5.6 ± 1.3 µM | – |
| O=C(NCc1cccc(F)c1)c1cn(Cc2ccc(F)cc2)cc(O)c1=O [Compound 8f] | 7% | 4.0 | 3.9 ± 1.8 µM | – |
| O=C(NCc1ccc(F)cc1F)c1c[nH]cc(O)c1=O [Compound 15] | 7% | >6.3 | > 50 µM | – |
| O=C(NCc1ccc(F)cc1F)c1cn(Cc2ccc(F)cc2)ccc1=O [Compound 17] | 5% | >7.6 | > 50 µM | – |
| CC(NC(=O)c1cn(Cc2ccc(F)cc2)cc(O)c1=O)c1ccc(F)cc1F (centres unmarked) [Compound 10] | 5% | >94 | > 50 µM | – |
| O=C(NCc1ccc(Br)cc1F)c1cn(Cc2ccc(F)cc2)cc(O)c1=O [Compound 8q] | 9% | >41 | > 25 µM | – |
| O=C(NCc1ccc(C(F)(F)F)cc1F)c1cn(Cc2ccc(F)cc2)cc(O)c1=O [Compound 8u] | 3% | >46 | > 25 µM | – |
| O=C(NCc1ccc(F)cc1F)c1cn(Cc2ccccc2)cc(O)c1=O [Compound 13] | 6% | >50 | > 50 µM | Time of addition, result in words (HCMV ADCREGFP [2]): active similar to, or possibly later than, LTV; Compound withdrawal, result in words (HCMV ADCREGFP [3]): viral replication recovered similarly to GCV; half-life at 1 μmol/L [4]: > 24 h; Plasma stability in words [4]: excellent; half-life at 1 μmol/L [5]: > 24 h; half-life at 1 μmol/L [6]: 1.7 ± 0.197 h; Microsomal stability in words [6]: good; half-life at 1 μmol/L [7]: 0.895 ± 0.00667 h; PAMPA permeability class [8]: high permeability; Papp at 5 h, 2 μmol/L [8]: 9.1 ± 1.1 ×10⁻⁶ cm/s |
| COc1cccc(N2CCN(C3=Nc4c(F)cccc4[C@H](CC(=O)O)N3c3cc(C(F)(F)F)ccc3OC)CC2)c1 [LTV, letermovir, reference compound] | – | – | – | Compound withdrawal, result in words (HCMV ADCREGFP [3]): the viral infection rebounded quickly compared to GCV |
| O=C(NCc1ccc(Cl)cc1F)c1cn(Cc2ccc(F)cc2)cc(O)c1=O [Compound 8k] | 14% | 4.4 | 2.4 ± 0.07 µM | – |
| CC1(C)OB(c2ccc(NC(=O)c3cn(Cc4ccc(F)cc4)cc(O)c3=O)cc2)OC1(C)C [Compound 9c] | 7% | >17 | > 50 µM | Antiviral activity/potency in words (HCMV ADCREGFP [1]): decreased potency; Cytotoxicity in words (HFF cells): no cytotoxicity |
| O=C(NCc1ccc(F)cc1F)c1cn(C2CC2)cc(O)c1=O [Compound 14] | 7% | >5.2 | > 25 µM | – |
| O=C(NCc1ccccc1F)c1cn(Cc2ccc(F)cc2)cc(O)c1=O [Compound 8e] | 6% | 3.6 | 5.8 ± 2.1 µM | – |
| Cc1cc(CNC(=O)c2cn(Cc3ccc(F)cc3)cc(O)c2=O)ccc1F [Compound 8s] | 6% | 10 | 10 ± 5.4 µM | – |
| CN(Cc1ccc(F)cc1F)C(=O)c1cn(Cc2ccc(F)cc2)cc(O)c1=O [Compound 11] | 6% | 8.6 | 12 ± 4.9 µM | – |
| O=C(NCc1ccc(F)cc1)c1cn(Cc2ccc(F)cc2)cc(O)c1=O [Compound 8b] | 7% | 8.2 | 6.4 ± 3.7 µM | – |
| O=C(NCc1ccc(F)c(Cl)c1)c1cn(Cc2ccc(F)cc2)cc(O)c1=O [Compound 8n] | 5% | 6.3 | 3.9 ± 2.3 µM | – |
| O=C(NCc1c(F)cccc1Cl)c1cn(Cc2ccc(F)cc2)cc(O)c1=O [Compound 8p] | 5% | – | – | viability at 168 h, 50 μmol/L (Cell viability assay): ~50%; Cytotoxicity in words (HFF cells): cytostatic but not a cytotoxic effect; Metabolic activity compared to DMSO (MTS assay) (HFF cells; across all compound concentrations 0.2–50 μmol/L): approximately 50% |
| CCOC(=O)c1cn(Cc2ccc(F)cc2)ccc1=O [Compound 42] | 7% | – | > 50 µM | Antiviral activity/potency in words (HCMV ADCREGFP [1]): no antiviral activity |
| Nc1nc(O)c2ncn(COC(CO)CO)c2n1 [Compound 1, ganciclovir, reference compound] | – | >50 | > 50 µM | – |
| O=C(NCCc1ccc(F)cc1F)c1cn(Cc2ccc(F)cc2)cc(O)c1=O [Compound 12] | 10% | >116 | > 50 µM | Time of addition, result in words (HCMV ADCREGFP [2]): inhibit viral replication at a stage between when GCV and LTV are active; Compound withdrawal, result in words (HCMV ADCREGFP [3]): inhibit a step in viral replication between LTV and GCV; half-life at 1 μmol/L [4]: > 24 h; Plasma stability in words [4]: excellent; half-life at 1 μmol/L [5]: > 24 h; half-life at 1 μmol/L [6]: 0.668 ± 0.03 h; Microsomal stability in words [6]: good; half-life at 1 μmol/L [7]: 0.433 ± 0.0167 h; PAMPA permeability class [8]: high permeability; Papp at 5 h, 2 μmol/L [8]: 4.5 ± 0.9 ×10⁻⁶ cm/s |
